Ten compounds from PubChem BioAssay can be followed below.

Calls of active or inactive are those of the source.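 The calls were made as follows, unless noted: active = a full or partial loss of lipid-probe fluorescence in the fish gall bladder, intestine or both, judged by eye; inactive = no fluorescence loss, or compound toxic to the fish.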

A short description of test [1]: inhibitors of TNFa-induced NFkB p65 translocation, primary screen, imaging, HUVEC, MLSMR starter and 10KST1 sets (AID 438;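 active = inhibition above 20% together with a positive visual image hit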;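 also: compound added about 3h40 before a 20 min TNFalpha stimulation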;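 as to inhibition: signal is the nuclear over cytoplasmic p65 intensity ratio per well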). The conditions noted are these: HUVEC TNFa-induced p65 nuclear translocation; cell count: measured here: nuclei count (cytotoxicity indicator), at 2.08 µM; inhibition: at 2 µM, stronger effect = higher value, 0% TNFa-plus-vehicle, 100% no-TNFa wells.
Test [2] is described as follows: endothelial E-selectin expression blockers – imaging, HUVEC, immunofluorescence, MLSMR starter and 10KST1 sets, primary screen (AID 487;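 active = visually confirmed hit in the image check and inhibition above 20%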;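 as to inhibition: signal is fraction of cell area covered by stained E-selectin grains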;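 as to nuclei count: 100% = median nuclei count of all wells on the same plate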). The conditions noted are these: HUVEC TNFalpha-induced E-selectin immunofluorescence imaging, at 2 µM; inhibition: stronger effect = higher value; nuclei count: measured here: cell number, toxicity.
Test [3] can be described thus: Primary imaging screen for DUSP6 inhibitors that restore phospho-Erk in transfected HeLa cells, chemical complementation (AID 609;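 active = compounds giving at least 50% inhibition in the cell-based MKP-3 phosphatase rescue imaging test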;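 as to inhibition: phospho-Erk level distribution per well compared with pooled transfected vehicle control wells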). The conditions noted are these: HeLa MKP-3 transfected, phospho-Erk imaging KS statistic, at 10 µM, cells stimulated with TPA for 15 min.
The target in test [4] is Dual specificity protein phosphatase 6 (Homo sapiens) (UniProt Q16828). Described as above. The settings on record: HeLa MKP-3 transfected, phospho-Erk imaging KS statistic; at 10 µM; stronger effect = higher value; cells stimulated with TPA for 15 min.
Chain of Dual specificity protein phosphatase 6 (Homo sapiens) (Q16828 whole entry, looked up): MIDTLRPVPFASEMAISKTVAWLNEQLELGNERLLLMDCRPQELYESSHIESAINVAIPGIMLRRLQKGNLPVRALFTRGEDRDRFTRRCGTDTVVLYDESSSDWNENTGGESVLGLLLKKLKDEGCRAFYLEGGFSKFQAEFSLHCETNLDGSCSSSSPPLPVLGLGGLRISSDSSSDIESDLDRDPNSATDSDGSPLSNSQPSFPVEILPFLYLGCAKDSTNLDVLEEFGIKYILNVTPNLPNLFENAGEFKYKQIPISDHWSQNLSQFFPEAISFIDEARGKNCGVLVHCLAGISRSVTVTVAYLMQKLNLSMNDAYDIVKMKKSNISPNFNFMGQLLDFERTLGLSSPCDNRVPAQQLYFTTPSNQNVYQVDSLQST
In test [5] the target is Voltage-gated potassium channel subunit beta-2 (Rattus norvegicus) (UniProt P62483). The test can be described thus: inhibitors of rat Kvbeta2 reductase activity – biochemical, NADPH fluorescence, primary screen (AID 622;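 active = fluorescence slope higher than the sample average by over 3 SD, cut at about -0.22 in these data, passing the limit was not always enough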;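 also: slope of raw intensity against log time taken from 70 to 1610 s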). The conditions noted are these: recombinant KvBeta, 4-cyanobenzaldehyde reduction, at 10 µM, stronger effect = higher value.
Chain of Voltage-gated potassium channel subunit beta-2 (Rattus norvegicus) (P62483 whole entry, looked up): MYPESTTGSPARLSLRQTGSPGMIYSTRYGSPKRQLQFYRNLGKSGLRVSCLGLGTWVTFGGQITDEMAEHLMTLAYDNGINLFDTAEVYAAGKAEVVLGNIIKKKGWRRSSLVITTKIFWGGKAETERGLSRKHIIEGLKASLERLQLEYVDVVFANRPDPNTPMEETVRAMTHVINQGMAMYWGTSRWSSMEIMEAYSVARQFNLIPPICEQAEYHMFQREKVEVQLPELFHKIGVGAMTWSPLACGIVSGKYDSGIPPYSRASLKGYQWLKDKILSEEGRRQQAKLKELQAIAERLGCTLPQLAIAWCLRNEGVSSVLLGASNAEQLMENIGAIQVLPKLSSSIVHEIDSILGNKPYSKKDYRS
Test [6] shares this target. The test can be described thus: enhancers of rat Kvbeta2 NADPH turnover – biochemical, NADPH fluorescence, primary screen (AID 623;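 active = NADPH fluorescence slope more negative than the mean of all samples by about 3 SD, 99.7% confidence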;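 also: fluorescence intensity change per second fitted from 20 to 320 s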). The settings on record: Recombinant KvBeta, NADPH fluorescence decrease slope, 10 min; at 10 µM; stronger effect = lower value.
The target in test [7] is Muscarinic acetylcholine receptor M4 (Homo sapiens) (UniProt P08173). The test can be described thus: M4-linked GIRK flux change, two-sided – cell-based, HEK293 M4/GIRK, thallium flux, BTC-AM, M4 allosteric agonist project, primary screen (AID 625;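 active = fluorescence slope after compound addition differing from the mean of all tested samples at 99.7% confidence, mostly higher but some lower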;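 also: thallium influx through GIRK channels coupled to M4 in HEK293 cells with BTC-AM dye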). The settings on record: at 10 µM, actives lie on both sides. Put shortly:
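Material: M4/GIRK1/GIRK2 stable HEK293 cell line. Medium: pH 7.3 thallium assay buffer. Dosing: single compound concentration, 10 µM final. Schedule: 1 h dye loading, 2 min kinetic read. Measured by: kinetic fluorescence with BTC-AM dye. Read-out: post-addition slope, 15–24 s, of baseline-normalized fluorescence. Benchmarks: carbachol and DMSO controls.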

Test [8] is described as follows: inhibitors of larval lipid processing in zebrafish, primary screen, whole organism, PED6 fluorescence, gall bladder and intestine (AID 686).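 Also: larvae 5 to 7 days old with five fish per well; signal comes from phospholipase A2 cleavage of quenched PED6 carried via bile; overnight exposure to compound and PED6 before scoring.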 The conditions noted are these: Zebrafish larvae PED6 lipid processing, fluorescence scoring; screened at 20 µM (by protocol). Put shortly:
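System: live zebrafish larvae aged 5-7 days, whole organism; measure: graded gall bladder and intestinal fluorescence inhibition per well; incubation: overnight exposure; reagent: ingested quenched lipid PED6 at 100 nM; signal: By-eye fluorescence microscopy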

Test [9] can be described thus: loss of swimming-algae plug formation – whole organism, Chlamydomonas reinhardtii, WT vs cilia-less mutant, absorbance, 96-well, primary screen (AID 463189;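 active = inhibition at or above 50% relative to wild type and mutant plate controls; inactive = inhibition below 50%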;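 also: 0% = wild type cc124 cells in DMSO and 100% = ciliumless bld1 mutant cells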). The settings on record: Chlamydomonas reinhardtii gravitaxis, OD600 absorbance, 2 days; at 10 µM; stronger effect = higher value.
Setting [10] is: measured here: cell density z-score.
[11] abbreviates: measured here: nuclear c-Myc green intensity z-score.
Where [12] appears, read: measured here: nuclear pErk red intensity z-score, stronger effect = higher value.

In general, inhibition refers to the relative decrease from the control value, in per cent.

Chain of Muscarinic acetylcholine receptor M4 (Homo sapiens) (P08173 whole entry, looked up): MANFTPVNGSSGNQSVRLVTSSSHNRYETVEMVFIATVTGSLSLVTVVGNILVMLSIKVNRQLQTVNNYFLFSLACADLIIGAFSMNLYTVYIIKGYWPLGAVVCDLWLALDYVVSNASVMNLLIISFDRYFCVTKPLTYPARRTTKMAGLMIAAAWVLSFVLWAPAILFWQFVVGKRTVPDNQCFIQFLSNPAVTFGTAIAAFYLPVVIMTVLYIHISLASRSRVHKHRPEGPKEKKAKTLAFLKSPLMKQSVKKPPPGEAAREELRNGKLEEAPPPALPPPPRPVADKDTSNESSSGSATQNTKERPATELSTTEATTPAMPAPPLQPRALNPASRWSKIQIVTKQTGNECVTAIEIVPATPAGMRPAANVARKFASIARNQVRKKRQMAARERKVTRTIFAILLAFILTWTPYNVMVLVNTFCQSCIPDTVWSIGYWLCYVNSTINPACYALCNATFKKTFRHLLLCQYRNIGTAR

On to `CC1(C)Cc2c(C#N)c(SCCOc3ccccc3)nc(N3CCOCC3)c2CO1`, for which, in test [1], the cell count was 387. The inhibition in [1] was -7.4% (inactive); in [2], -56.3% (inactive); in test [4], 5.42% (inactive); in [9], 25.7% (inactive). In [2], this compound displayed a nuclei count of 82.1%. Also, the z-score in test [3] (setting [10]) is -1.25; in [3] (setting [11]) it was 1.29; in [3] (setting [12]) it was 1.84. Also, the fluorescence slope in [5] was -0.415 (inactive); in [7], 0.00791 (inactive). Also, the NADPH fluorescence slope in [6] is -3.7e-05 (inactive). Besides, the outcome in test [8] was inactive.
Regarding `CC(=O)CCn1c(=O)n(CCC(C)=O)c(=O)n(CCC(C)=O)c1=O`, the cell count in [1] came out at 352. Moreover, the inhibition in [1] was -1.6% (inactive); in [2] it was -7% (inactive); in test [4], 5.42% (inactive); in test [9], -14.3% (inactive). Moreover, the nuclei count in test [2] was 97.7%. The z-score was -1.19 in test [3] (setting [10]), 2.07 in test [3] (setting [11]) and -0.0971 in test [3] (setting [12]). For the same compound, the fluorescence slope in test [5] was -0.512 (inactive); in [7], 0.00631 (inactive). In test [6], the NADPH fluorescence slope is -4.3e-05 (inactive). The compound was classed as inactive in test [8].
Regarding `Cn1c(=O)c2c(nc(Br)n2CCSc2nc3ccccc3o2)n(C)c1=O`, the cell count in test [1] turned out to be 608. In addition, the inhibition in [1] is -8.8% (inactive); in [2], 32.7% (inactive); in test [4] it was 17.4% (inactive); in [9], 45.2% (inactive). Further, the nuclei count in [2] turned out to be 175%. In addition, the z-score in test [3] (setting [10]) was -0.0761; in [3] (setting [11]), 0.135; in test [3] (setting [12]), -1.22. Also, the fluorescence slope is -0.346 (inactive) in test [5] and 0.00576 (inactive) in test [7]. Moreover, the NADPH fluorescence slope in test [6] is -7e-06 (inactive). Besides, the outcome in test [8] was inactive.
`Nc1ccc2oc(-c3cc(Br)ccc3Cl)nc2c1`: the cell count in test [1] is 569. Further, the inhibition in test [1] is 3.7% (inactive); in test [2] it was -26.9% (inactive); in test [4] it was 9.91% (inactive); in test [9], 15.1% (inactive). In addition, in test [2], the nuclei count turned out to be 171%. The z-score in test [3] (setting [10]) was 0.555; in test [3] (setting [11]), -1.29; in [3] (setting [12]), 0.312. Further, the results for the fluorescence slope in [5] and in test [7] were -0.00932 (inactive) and 0.00586 (inactive), respectively. The NADPH fluorescence slope in test [6] was 8.2e-06 (inactive). Moreover, the compound was called inactive in test [8].
On to `COC(=O)c1ccc(CSc2nc(N3CCOCC3)c3c(c2C#N)CC(C)(C)OC3)o1`, for which the cell count in test [1] turned out to be 563. For the same compound, the inhibition in test [1] is -4.2% (inactive); in test [2] it was -97.4% (inactive); in [4], 1.63% (inactive); in [9], 6.95% (inactive). The same compound returned a nuclei count in test [2] of 151%. Besides, the z-score was 0.813 in test [3] (setting [10]), -0.6 in test [3] (setting [11]) and 1.8 in [3] (setting [12]). Also, the results for the fluorescence slope in test [5] and in test [7] were -0.461 (inactive) and 0.00467 (inactive), respectively. In test [6], the NADPH fluorescence slope was -0.000112 (inactive). In addition, the outcome in test [8] was inactive.
Take `Cc1ccc(-n2ncc3c(NCCCOC(C)C)ncnc32)c(C)c1`: the cell count in [1] was 586. For the same compound, the inhibition is -13.1% (inactive) in [1], 45.2% (inactive) in [2], 1.42% (inactive) in test [4] and 39% (inactive) in test [9]. The compound also returned a nuclei count in test [2] of 161%. The z-score was -1.65 in test [3] (setting [10]), 1.1 in test [3] (setting [11]) and -0.077 in [3] (setting [12]). The values for the fluorescence slope in test [5] and in test [7] were -0.408 (inactive) and 0.00603 (inactive), respectively. Further, in [6], the NADPH fluorescence slope is -4.3e-05 (inactive). Moreover, the compound was called inactive in test [8].
For `CCOC(=O)c1c(CN2CCN(CCO)CC2)n(C)c2cc(Br)c(OC)cc12`, in test [1], the cell count came out at 380. Further, the inhibition in test [1] is -7.5% (inactive); in test [2], -1.9% (inactive); in test [4], -2.29% (inactive); in test [9] it was 26.8% (inactive). Besides, in [2], the nuclei count was determined as 103%. Besides, the z-score is -0.09 in [3] (setting [10]), 0.157 in test [3] (setting [11]) and 0.909 in [3] (setting [12]). Besides, the fluorescence slope in test [5] is -0.4 (inactive); in test [7], 0.00459 (inactive). Further, the NADPH fluorescence slope in [6] was 5.8e-06 (inactive). The call in test [8] was inactive.
Take `CCC(NC(=O)Nn1cnnc1)(C(F)(F)F)C(F)(F)F`: the cell count in test [1] is 726. In addition, the inhibition in [1] was 3.1% (inactive); in [2] it was -59.3% (inactive); in test [4], 1.98% (inactive); in [9], 19.5% (inactive). Moreover, the nuclei count in [2] was determined as 185%. Also, the z-score was -0.283 in test [3] (setting [10]), -1.06 in [3] (setting [11]) and 1.12 in test [3] (setting [12]). For the same compound, the figures for the fluorescence slope in [5] and in test [7] were -0.49 (inactive) and 0.00453 (inactive), respectively. In addition, the NADPH fluorescence slope in test [6] was -6.6e-05 (inactive). Also, in [8], the compound was called inactive.
On to `CCOC(=O)c1[nH]c2ccc(F)cc2c1NC(=O)CCN1CCSCC1`, for which, in [1], the cell count was 617. The inhibition is -1.1% (inactive) in [1], -124% (inactive) in test [2], 1.42% (inactive) in test [4] and -7.59% (inactive) in [9]. This compound also yielded a nuclei count in [2] of 130%. Further, the z-score in test [3] (setting [10]) is -0.422; in [3] (setting [11]), 0.0168; in [3] (setting [12]) it was 1.05. The fluorescence slope in test [5] is -0.455 (inactive); in test [7], 0.00431 (inactive). The NADPH fluorescence slope in test [6] is -0.000125 (inactive). Also, the compound was classed as inactive in [8].
On to `O=C(CC(c1ccco1)S(=O)(=O)c1ccccc1)c1ccc(F)cc1` (stereo not given), for which the cell count in [1] worked out at 585. The inhibition in test [1] was -2% (inactive); in test [2] it was -105% (inactive); in test [4], -14.6% (inactive); in test [9], 28.8% (inactive). In test [2], this compound came in with a nuclei count of 138%. The z-score in [3] (setting [10]) was -0.324; in test [3] (setting [11]), 0.355; in test [3] (setting [12]), 1.32. In addition, the fluorescence slope in test [5] is -0.413 (inactive); in test [7], 0.00466 (inactive). Also, in [6], the NADPH fluorescence slope was -0.000113 (inactive). In addition, in test [8], the compound was classed as inactive.
